Source: ChEMBL document CHEMBL1151874, “Design and synthesis of novel hybrid benzamide-peptide histone deacetylase inhibitors” (Bioorg Med Chem Lett, 2009)
Activity calls are given as the source filed them. The calls are words filed in the database; no cut-off is given here. Non-standard residues stand in square brackets, D forms with d. Residues, ends and D or L forms follow the SMILES beside them. *: point of attachment. Asu = N[C@@H](CCCCCC(=O)O)C(=O)O; NH(2-NH2-phenyl) = Nc1ccccc1N*

What was measured:
[1] = target: Histone deacetylase 1 (Homo sapiens, UniProt Q13547); test: Inhibition of human recombinant HDAC1
In short: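 Enzyme source: recombinant human HDAC1. IC50 reported as mean of two experiments with standard error.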

[2] = target: Histone deacetylase 3 (Homo sapiens, UniProt O15379); test: Inhibition of human recombinant HDAC3
In short: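 Recombinant human HDAC1 or HDAC3 enzyme inhibition assay. IC50 values are means of two experiments, with standard error reported.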

[3] = target: Histone deacetylase (Homo sapiens) (UniProt Q13547+O15379+Q9UBN7+Q92769+Q9UQL6+Q8WUI4+Q9BY41+Q96DB2+P56524+Q9UKV0+Q969S8); test: Inhibition of HDAC in human GM15850 cells assessed as effect on histone H3 acetylation at 20 uM after 48 hrs by Western blot analysis; type: cell-based
In short: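 Human lymphoblastoid line GM15850 exposed to compound at 20 µM for 48 h; endogenous histone H3 acetylation judged by western blot.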

[4] = Inhibition of Eimeria tenella HDAC1 assessed as [3H]acetate release by scintillation counting
[5] = species: Homo sapiens; test: Selectivity ratio of IC50 for human recombinant HDAC1 to IC50 for human recombinant HDAC3

Histone deacetylase 1, sequence (Q13547 whole entry): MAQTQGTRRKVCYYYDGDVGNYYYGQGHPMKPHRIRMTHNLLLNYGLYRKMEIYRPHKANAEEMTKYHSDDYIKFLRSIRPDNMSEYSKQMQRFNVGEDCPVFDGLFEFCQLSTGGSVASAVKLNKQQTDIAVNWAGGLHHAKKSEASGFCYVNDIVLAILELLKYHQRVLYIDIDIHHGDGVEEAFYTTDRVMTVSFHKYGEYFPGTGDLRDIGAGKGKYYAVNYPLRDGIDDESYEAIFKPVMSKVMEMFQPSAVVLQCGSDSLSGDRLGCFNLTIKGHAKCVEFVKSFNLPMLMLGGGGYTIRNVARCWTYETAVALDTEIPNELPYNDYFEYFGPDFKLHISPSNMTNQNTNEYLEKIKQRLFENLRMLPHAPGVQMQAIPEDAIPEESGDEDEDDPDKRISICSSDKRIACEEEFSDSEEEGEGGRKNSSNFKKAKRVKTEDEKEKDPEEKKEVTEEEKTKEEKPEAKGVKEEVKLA
Histone deacetylase 3, sequence (O15379 whole entry): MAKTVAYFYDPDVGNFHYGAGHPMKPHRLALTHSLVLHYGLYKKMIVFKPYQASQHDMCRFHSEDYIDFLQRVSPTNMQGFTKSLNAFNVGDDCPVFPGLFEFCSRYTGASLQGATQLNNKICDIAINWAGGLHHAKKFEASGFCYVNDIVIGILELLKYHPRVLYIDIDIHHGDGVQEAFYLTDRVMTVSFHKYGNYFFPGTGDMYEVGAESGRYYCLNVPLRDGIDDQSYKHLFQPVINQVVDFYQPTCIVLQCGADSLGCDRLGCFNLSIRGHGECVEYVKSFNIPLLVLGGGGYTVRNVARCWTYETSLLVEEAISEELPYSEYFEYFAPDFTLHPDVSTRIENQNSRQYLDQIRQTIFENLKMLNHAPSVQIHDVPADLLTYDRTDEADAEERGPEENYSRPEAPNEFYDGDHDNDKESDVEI

Structure (SMILES) | IC50 [1] [µM] | IC50 [2] [µM] | Activity [3] | IC50 [4] [nM] | Ratio IC50 [5]
N=C(N)NCCC[C@H](N)C(=O)NCC(=O)N[C@@H](CCCCCC(=O)Nc1ccccc1N)C(=O)Nc1ccccc1N | 4.7 | 1.3 | Active |  | 
N=C(N)NCCC[C@@H]1NC(=O)CNC(=O)[C@H](CCCCCC(=O)Nc2ccccc2N)NC(=O)CNC1=O (cyclo([Asu](NH(2-NH2-phenyl))GRG)) |  |  | Active |  | 
Nc1ccccc1NC(=O)CCCCC[C@H](NC(=O)[C@H]1CCCN1C(=O)[C@@H](N)Cc1ccccc1)C(=O)N[C@@H](Cc1ccccc1)C(=O)O | 84.2 | 27.2 |  |  | 
CCC(=O)CCCCC[C@@H]1NC(=O)[C@H]2CCCCN2C(=O)[C@H]([C@@H](C)CC)NC(=O)[C@H](Cc2cn(OC)c3ccccc23)NC1=O [APICIDIN] |  |  |  | 4 | 
Cc1ccc(C(=O)N[C@@H](CCCN=C(N)N)C(=O)NCCC(=O)Nc2ccccc2N)cc1 | 9.2 | 2.2 |  |  | 
Cc1ccc(C(=O)NCC(=O)NCCC(=O)Nc2ccccc2N)cc1 | 83.9 | 4.3 | Active |  | 19
Nc1ccccc1NC(=O)CCCCC[C@@H]1NC(=O)[C@H]2CCCN2C(=O)[C@H](Cc2ccccc2)NC(=O)[C@H](Cc2ccccc2)NC1=O | 20.5 | 5.6 |  |  | 
Nc1ccccc1NC(=O)CCCCC[C@H](NC(=O)[C@@H]1CCCN1C(=O)[C@@H](N)Cc1ccccc1)C(=O)Nc1ccccc1N | 7.3 | 3.4 |  |  | 
